Assay outcomes from PubChem.
Hits are enriched below; roughly 1.1% of the tested compounds scored in any of these assays.
FXIIa inh: factor XIIa (human) inhibition; inhibition, % at 5 µM; purified FXIIa, Boc-QGR-AMC fluorogenic substrate, 2 h; hit rate 0.3% among 220,000; P00748; in the data active = inhibition above about 40%
Furin inhibitor: human furin inhibition; P09958; purified furin, fluorogenic substrate cleavage; inhibition, % at 20 µM or 30 µM; hit rate 0.061% among 220,000; in the data active = inhibition above about 25%
hK5 inh: inhibitors of human kallikrein 5; Q9Y337; recombinant hK5, fluorogenic AMC substrate cleavage; inhibition, % at 5 µM; hit rate 0.59% among 210,000;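 active = inhibition of 40% or more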
FXIa inh 1536: blocks human coagulation factor XIa protease activity; purified FXIa, Boc-Glu-Ala-Arg-AMC fluorogenic substrate; AID 798; inhibition, % at 5 µM; hit rate 0.14% among 220,000;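 active = inhibition of at least 40%; inactive = inhibition below 40%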;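 also: fluorescence of freed AMC excited at 355 nm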
thrombin 1536: blocks human thrombin protease activity; alpha-thrombin, Boc-VPR-AMC fluorogenic substrate cleavage; AID 1046; inhibition, % at 5 µM; P00734; hit rate 0.26% among 220,000;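 active = inhibition at or above 40%; inactive = inhibition below 40%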
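System: human alpha-thrombin protein; Compound dosing: one concentration per compound, 5 µM, with 0.2% DMSO; Timing: reaction at room temperature; Technique: AMC fluorescence, 355/460 nm; Controls: enzyme without compound as high, wells lacking enzyme as low.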
A number is an active result; - = inactive.

SMILES	FXIIa inh	Furin inhibitor	hK5 inh	FXIa inh 1536	thrombin 1536
O=C(c1ccccc1)c1cn(CC(=O)N2CCCc3ccccc32)c2ccccc12	-	-	-	-	-
COc1cc2c(cc1/C=C/[N+](=O)[O-])OCO2	-	-	40	42	-
Cc1cc(N2CCCC2)ccc1C=C(C#N)C#N	-	-	48	-	-
CC[C@]12C=CCN3CCC4(c5cc(Br)c(OC)cc5N(C)C4[C@@](O)(C(=O)OC)[C@@H]1OC(C)=O)C32 (some centres undefined)	-	-	43	-	-
CCNC(=S)N1CCn2cccc2C1c1cccnc1 (centres undefined)	-	-	-	-	-
CC1CCCN(CC(=O)N2CCCc3ccccc32)C1 (centres undefined)	-	-	87	-	-
